Results: ChEMBL document CHEMBL3865853, “Synthesis and Bioevaluation of 3,6-Diaryl-[1,2,4]triazolo[4,3-b] Pyridazines as Antitubulin Agents” (ACS Med Chem Lett, 2016)
pIC50: −log10 of the molar value. The source made the active and inactive calls. No cut-off for these calls is given here.

Legend:
[1] = Cytotoxicity against human HT1080 cells assessed as reduction in cell viability after 24 hrs by MTT assay; assay type: functional, cell-based; settings: HT-1080, 24 h
Procedure, shortened: (§1)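 MTT viability assay on A549, HT-1080 and SGC-7901 cells; IC50 as concentration giving 50% inhibition; each experiment run in triplicate.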

[2] = Cytotoxicity against human SGC7901 cells assessed as reduction in cell viability after 24 hrs by MTT assay; assay type: functional, cell-based; settings: SGC-7901, 24 h; procedure, shortened: as §1
[3] = Cytotoxicity against human A549 cells assessed as reduction in cell viability after 24 hrs by MTT assay; assay type: functional, cell-based; settings: A549, 24 h; procedure, shortened: as §1
[4] = Cell cycle arrest in human A549 cells assessed as accumulation in G2/M phase at 0.018 uM by propidium iodide-staining based FACS analysis; assay type: functional
Sus scrofa = species: Sus scrofa; test: (§2) Inhibition of pig brain tubulin polymerization measured at 1 min intervals for 90 mins by spectrophotometric analysis
Procedure, shortened: (§3)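 Purified tubulin incubated at room temperature with test agent (0.33–10 μM range used), paclitaxel 5.0 μM, or DMSO vehicle; polymerization followed, IC50 derived; mean ± SD of three experiments in triplicate.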

A549 = test: Inhibition of alpha-tubulin polymerization in human A549 cells assessed as destruction of tubulin network at 2 times IC50 after 12 hrs by DAPI/FITC-dual staining based fluorescence microscopic analysis; assay type: cell-based
Procedure, shortened: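 Indirect immunofluorescence of microtubule network in cultured A549 cells after treatment at 2-fold IC50 concentrations; DMSO-treated cells as vehicle control.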

[5] = Cell cycle arrest in human A549 cells assessed as accumulation in G2/M phase at 0.016 uM by propidium iodide-staining based FACS analysis; assay type: functional; settings: TDE = time-dependent effect
[6] = Cell cycle arrest in human A549 cells assessed as accumulation in G2/M phase after 12 hrs by propidium iodide-staining based FACS analysis; assay type: functional
[7] = as §2; parameters: species or system Sus scrofa; procedure, shortened: as §3

Row | Compound | pIC50 [1] | pIC50 [2] | pIC50 [3] | Activity [4] | inhibition (Sus scrofa) | inhibition (A549) | Activity [5] | Activity [6] | pIC50 [7]
1 | COc1ccc(-c2ccc3nnc(-c4ccc(OC)c(OC)c4OC)n3n2)cc1 | 5.25 | 6.38 | 5.16 |  |  |  |  |  | 
2 | COc1ccc(-c2ccc3nnc(-c4cc(OC)c(OC)c(OC)c4)n3n2)cc1F | 5.77 | 5.38 | 5.37 |  |  |  |  |  | 
3 | COc1cc(-c2nnc3ccc(-c4ccc(C#N)cc4)nn23)cc(OC)c1OC | 4.47 | 4.51 | 4.29 |  |  |  |  |  | 
4 | COc1cc(-c2nnc3ccc(-c4cccc(N)c4)nn23)cc(OC)c1OC | 6.41 | 6.01 | 5.53 |  |  |  |  |  | 
5 | COc1ccc(-c2ccc3nnc(-c4cc(OC)c(OC)c(OC)c4)n3n2)cc1 | 7.77 | 6.59 | 7.29 |  |  |  |  |  | 
6 | COc1cc(-c2nnc3ccc(-c4cccc([N+](=O)[O-])c4)nn23)cc(OC)c1OC | 4.30 | 4.06 | 4.04 |  |  |  |  |  | 
7 | COc1cc(-c2nnc3ccc(-c4cccc(Cl)c4)nn23)cc(OC)c1OC | 4.22 | 4.20 | 4.32 |  |  |  |  |  | 
8 | COc1cc(-c2nnc3ccc(-c4ccc(SC)cc4)nn23)cc(OC)c1OC | 7.14 | 7.01 | 6.55 |  |  |  |  |  | 
9 | COc1ccc(-c2nnc3ccc(-c4ccc(C)cc4)nn23)c(OC)c1OC | 6.77 | 5.34 | 4.98 |  |  |  |  |  | 
10 | COc1ccc(-c2ccc3nnc(-c4cc(OC)c(OC)c(OC)c4)n3n2)cc1[N+](=O)[O-] | 5.16 | 5.64 | 5.34 |  |  |  |  |  | 
11 | COc1cc(-c2nnc3ccc(-c4cccc(Br)c4)nn23)cc(OC)c1OC | 4.26 | 4.23 | 4.28 |  |  |  |  |  | 
12 | COc1ccc(/C=C\c2cc(OC)c(OC)c(OC)c2)cc1O [COMBRETASTATIN A4] | 8.05 | 7.92 | 8.05 | Active | Dose-dependent effect | Active |  |  | 
13 | COc1ccc(-c2ccc3nnc(-c4ccc(OC)c(OC)c4OC)n3n2)cc1N | 6.04 | 6.04 | 5.58 |  |  |  |  |  | 
14 | COc1cc(-c2nnc3ccc(-c4ccc(C(F)(F)F)cc4)nn23)cc(OC)c1OC | 5.73 | 5.66 | 4.98 |  |  |  |  |  | 
15 | COc1cc(-c2nnc3ccc(-c4ccc(Cl)cc4)nn23)cc(OC)c1OC | 6.35 | 7.60 | 7.29 |  |  |  |  |  | 
16 | COc1ccc(-c2ccc3nnc(-c4cc(OC)c(OC)c(OC)c4)n3n2)cc1N | 7.92 | 7.85 | 8.10 |  | Dose-dependent effect | Active | Tde | Dose-dependent effect | 5.74
17 | COc1cc(-c2nnc3ccc(-c4ccc(N)cc4)nn23)cc(OC)c1OC | 5.79 | 5.91 | 5.63 |  |  |  |  |  | 
18 | COc1cc(-c2nnc3ccc(-c4ccc([N+](=O)[O-])cc4)nn23)cc(OC)c1OC | 5.31 | 5.62 | 5.41 |  |  |  |  |  | 
19 | COc1cc(-c2nnc3ccc(-c4ccc(F)cc4)nn23)cc(OC)c1OC | 7.68 | 5.69 | 5.66 |  |  |  |  |  | 
20 | COc1ccc(-c2ccc3nnc(-c4ccc(OC)c(OC)c4OC)n3n2)cc1[N+](=O)[O-] | 4.74 | 5.04 | 4.94 |  |  |  |  |  | 
21 | COc1cc(-c2nnc3ccc(-c4ccc(Br)cc4)nn23)cc(OC)c1OC | 6.82 | 5.89 | 6.11 |  |  |  |  |  | 
22 | COc1cc(-c2nnc3ccc(-c4ccc(C)cc4)nn23)cc(OC)c1OC | 6.85 | 7.80 | 7.64 |  |  |  |  |  | 
